# Data from ChEMBL document CHEMBL1157298, “Bioactive dammarane triterpenes from the mangrove plant Bruguiera gymnorrhiza” (J Nat Prod, 2006).
# Calls of active or inactive are those of the source. The rule behind the calls is not given here.
# Columns and labels:
# HepG2 [1] = experiment: Induction of ARE in human HepG2 cells by luciferase assay; assay type: functional, cell-based
# Outline: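 Stably transfected HepG2 cells carrying an ARE-luciferase reporter. EC50 is the concentration giving activation halfway between the DMSO-control baseline and the maximum response at 20 µg/mL.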
# [2] = biological target: Prostaglandin G/H synthase 1 (Homo sapiens) (UniProt P23219); experiment: Inhibition of COX1
# Outline: (§1)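 COX-1 and COX-2 activity read out as PGE2 production. Indomethacin served as the positive control.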
# HepG2 [3] = experiment: Inhibition of TPA-induced NF-kappaB activation in human HepG2 cells by luciferase assay; assay type: functional, cell-based
# Outline: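 NFκB-luciferase reporter construct activated with TPA (phorbol ester). IC50 is the concentration that reduces TPA-activated NFκB luciferase activity by 50%.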
# HepG2 [4] = experiment: Cytotoxicity against human HepG2 cells; assay type: cell-based
# [5] = biological target: T1, Prostaglandin G/H synthase 2 (Homo sapiens, UniProt P35354); experiment: (§2) Inhibition of COX2; outline: as §1
# T1 sequence (P35354 whole entry): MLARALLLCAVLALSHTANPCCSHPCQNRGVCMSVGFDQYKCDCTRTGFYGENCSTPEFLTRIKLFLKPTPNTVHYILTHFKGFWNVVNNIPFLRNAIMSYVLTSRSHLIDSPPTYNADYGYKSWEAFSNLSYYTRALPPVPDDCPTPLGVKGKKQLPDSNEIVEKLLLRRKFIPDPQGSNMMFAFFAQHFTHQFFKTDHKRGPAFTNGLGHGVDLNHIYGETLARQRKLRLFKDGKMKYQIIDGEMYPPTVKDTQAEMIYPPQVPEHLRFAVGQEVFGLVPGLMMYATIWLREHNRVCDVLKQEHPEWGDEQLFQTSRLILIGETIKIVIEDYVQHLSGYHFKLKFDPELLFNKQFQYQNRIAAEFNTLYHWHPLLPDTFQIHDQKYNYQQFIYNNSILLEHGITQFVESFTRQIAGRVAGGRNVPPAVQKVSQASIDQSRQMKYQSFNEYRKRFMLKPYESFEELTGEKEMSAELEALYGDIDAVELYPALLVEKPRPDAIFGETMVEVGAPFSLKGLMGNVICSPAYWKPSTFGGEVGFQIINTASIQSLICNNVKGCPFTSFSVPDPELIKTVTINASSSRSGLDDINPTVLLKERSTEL
# [6] = biological target: T2, Prostaglandin G/H synthase 2 (Homo sapiens) (UniProt P35354); experiment: as §2; outline: as §1
# T2 sequence (whole entry): T1 sequence (P35354 whole entry)
# Chain of Prostaglandin G/H synthase 1 (Homo sapiens) (P23219 whole entry): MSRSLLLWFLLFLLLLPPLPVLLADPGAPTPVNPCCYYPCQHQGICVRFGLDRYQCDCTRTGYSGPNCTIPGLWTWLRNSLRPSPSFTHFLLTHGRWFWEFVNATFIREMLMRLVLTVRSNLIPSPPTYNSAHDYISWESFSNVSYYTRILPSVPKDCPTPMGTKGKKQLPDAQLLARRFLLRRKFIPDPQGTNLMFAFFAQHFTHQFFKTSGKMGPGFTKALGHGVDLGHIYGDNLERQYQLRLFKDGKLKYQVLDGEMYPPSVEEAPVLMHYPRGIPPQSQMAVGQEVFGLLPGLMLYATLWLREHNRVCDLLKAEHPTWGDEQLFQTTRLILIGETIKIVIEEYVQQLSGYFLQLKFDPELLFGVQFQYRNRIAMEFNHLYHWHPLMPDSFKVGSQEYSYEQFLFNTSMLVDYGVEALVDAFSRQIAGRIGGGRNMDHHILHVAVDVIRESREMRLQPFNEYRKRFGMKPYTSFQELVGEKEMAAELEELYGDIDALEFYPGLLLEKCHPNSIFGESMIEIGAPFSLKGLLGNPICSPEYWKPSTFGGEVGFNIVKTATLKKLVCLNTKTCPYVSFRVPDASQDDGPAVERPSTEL
Compound,EC50 (HepG2 [1]) [µM],Activity [2],IC50 (HepG2 [3]) [µM],IC50 [5] [µM],Activity (HepG2 [4]),Activity [6]
CCCCCCCCCCCCCCCCCC(=O)O[C@H]1CC[C@]2(C)[C@H]3[C@H](O)C[C@@H]4[C@@H]([C@@](C)(O)CCC=C(C)C)CC[C@@]4(C)[C@]3(C)CC[C@H]2C1(C)C [BRUGUIERIN B],9.4,inactive,,,Non-toxic,inactive
CCCCCCCCCCCCCCCCCC(=O)O[C@H]1C[C@@H](O)[C@]2(C)[C@H]3CC[C@@H]4[C@@H]([C@@](C)(O)C/C=C/C(C)(C)OO)CC[C@@]4(C)[C@]3(C)CC[C@H]2C1(C)C [BRUGUIERIN C],15.7,inactive,,,Non-toxic,inactive
C[S+]([O-])CCCCN=C=S (stereo unspecified) [SULFORAPHANE],4,,,,,

# Now from value to compound, other results behind:
EC50 (HepG2 [1]) [µM],Activity [2],IC50 (HepG2 [3]) [µM],IC50 [5] [µM],Compound,Activity (HepG2 [4]),Activity [6]
30,,,,O=c1cc(-c2ccc(Br)cc2)oc2ccccc12,,
8,,,,O=c1cc(-c2ccccc2)oc2ccc3ccccc3c12 [BETA-NAPHTHOFLAVONE],,
7.8,inactive,1.4,0.37,CCCCCCCCCCCCCCCCCC(=O)O[C@H]1C[C@@H](O)[C@]2(C)[C@H]3CC[C@@H]4[C@@H]([C@@](C)(O)CCC=C(C)C)CC[C@@]4(C)[C@]3(C)CC[C@H]2C1(C)C [BRUGUIERIN A],Non-toxic,
